Here are results for four compounds from ChEMBL document CHEMBL1153900, “Structure-activity studies of echinomycin antibiotics against drug-resistant and biofilm-forming Staphylococcus aureus and Enterococcus faecalis” (Bioorg Med Chem Lett, 2009).

In brackets after ≈: the same amount, converted by molar mass. Activity calls are given as the source filed them. The rule behind the calls is not given here.

In test [1] the test system is Enterococcus faecalis. Put plainly: Inhibition of Enterococcus faecalis ATCC 29212 biofilm formation assessed as visible growth after 24 hrs.
The subject of test [2] is Staphylococcus aureus. The experiment in a line: Antimicrobial activity against methicillin-resistant Staphylococcus aureus L44 clinical isolate assessed as reduction in bacterial load at 4 fold MIC over 24 hrs by time-kill assay. Format: functional. In outline:
(§1)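 Time-kill assay at 2× and 4× MIC over 24 h. Starting inoculum 5 × 10⁵ CFU/mL. Read-out is the mean change in bacterial density (log₁₀ CFU/mL) from the starting inoculum at 24 h, compared with a growth control.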

Test [3] has as its system Staphylococcus aureus. The experiment in a line: Antimicrobial activity against methicillin-resistant Staphylococcus aureus L44 clinical isolate by CLIS method. It counts as functional. Summed up:
(§2)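 MIC and MBC determined against biofilm-forming strains: MSSA ATCC 35556, E. faecalis ATCC 29212, and two clinical biofilm-forming MRSA isolates (L32, L44) obtained from patient blood samples.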

Test [4] concerns Staphylococcus aureus. Put plainly: Inhibition of methicillin-susceptible Staphylococcus aureus ATCC […] biofilm formation assessed as concentration required to eradicate growth after 24 hrs. It counts as functional. Summed up:
(§3)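 Modified Calgary pin-lid biofilm device, testing sessile bacteria seeded from an established biofilm. MBIC is the concentration giving no visible growth after 24 h incubation of preformed biofilm with antibiotic. MBEC is the minimal concentration that eradicates CFU/mL growth from the biofilm.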

For test [5], the system named is Staphylococcus aureus. The experiment in a line: Antimicrobial activity against methicillin-resistant Staphylococcus aureus L32 clinical isolate assessed as reduction in bacterial load at 2 X MIC over 24 hrs by time-kill assay. Format: functional. In outline: as §1
Test [6] concerns Staphylococcus aureus. Put plainly: Antimicrobial activity against methicillin-susceptible Staphylococcus aureus ATCC 35556 assessed as reduction in bacterial load at 4 fold MIC over 24 hrs by time-kill assay.
The test system of test [7] is Staphylococcus aureus. The experiment in a line: Antimicrobial activity against methicillin-susceptible Staphylococcus aureus ATCC 35556 assessed as reduction in bacterial load at 2 X MIC over 24 hrs by time-kill assay.
Test [8] relates to Staphylococcus aureus. Put plainly: Inhibition of Staphylococcus aureus ATCC 35556 biofilm formation at MIC.
The test system of test [9] is Staphylococcus aureus. Put plainly: Inhibition of methicillin-susceptible Staphylococcus aureus ATCC 35556 biofilm formation assessed as visible growth after 24 hrs.
For test [10], the system named is HCT-116. Put plainly: Cytotoxicity against human HCT116 cells. It counts as functional, cell-based.
The subject of test [11] is Staphylococcus aureus. The experiment in a line: Antimicrobial activity against methicillin-resistant Staphylococcus aureus L44 clinical isolate assessed as reduction in bacterial load at 2 X MIC over 24 hrs by time-kill assay. Format: functional. Summed up: as §1
In test [12] the test system is Enterococcus faecalis. The experiment in a line: Antimicrobial activity against Enterococcus faecalis ATCC 29212 assessed as reduction in bacterial load at 4 fold MIC over 24 hrs by time-kill assay.
Test [13] concerns Staphylococcus aureus. The experiment in a line: Antimicrobial activity against methicillin-resistant Staphylococcus aureus L32 clinical isolate by CLIS method. It counts as functional. Summed up: as §2
Test [14] deals with Staphylococcus aureus. The experiment in a line: Antimicrobial activity against methicillin-susceptible Staphylococcus aureus ATCC 35556 by CLIS method.
In test [15] the test system is Enterococcus faecalis. The experiment in a line: Inhibition of Enterococcus faecalis ATCC 29212 biofilm formation assessed as concentration required to eradicate growth after 24 hrs.
The subject of test [16] is Staphylococcus aureus. The experiment in a line: Antimicrobial activity against methicillin-resistant Staphylococcus aureus L32 clinical isolate assessed as reduction in bacterial load at 4 fold MIC over 24 hrs by time-kill assay. Format: functional. Summed up:
as §1

Test [17] concerns Enterococcus faecalis. Put plainly: Inhibition of Enterococcus faecalis ATCC 29212 biofilm formation at MIC.
Test [18] deals with Enterococcus faecalis. The experiment in a line: Antimicrobial activity against Enterococcus faecalis ATCC 29212 by CLIS method.
Test [19] has as its system Enterococcus faecalis. The experiment in a line: Antimicrobial activity against Enterococcus faecalis ATCC 29212 assessed as reduction in bacterial load at 2 X MIC over 24 hrs by time-kill assay.
Test [20] has as its system Staphylococcus aureus. The experiment in a line: Inhibition of methicillin-resistant Staphylococcus aureus L44 clinical isolate biofilm formation assessed as visible growth after 24 hrs. It counts as functional. In outline: as §3
The test system of test [21] is Staphylococcus aureus. The experiment in a line: Inhibition of methicillin-resistant Staphylococcus aureus L44 clinical isolate biofilm formation assessed as concentration required to eradicate growth after 24 hrs. Format: functional. Summed up:
as §3

Test [22] concerns Staphylococcus aureus. Put plainly: Inhibition of methicillin-resistant Staphylococcus aureus L32 clinical isolate biofilm formation assessed as visible growth after 24 hrs. It counts as functional. Summed up:
as §3

The test system of test [23] is Staphylococcus aureus. The experiment in a line: Inhibition of methicillin-susceptible Staphylococcus aureus ATCC 35556 biofilm formation assessed as concentration required to eradicate growth after 24 hrs.
Test [24] has as its system Staphylococcus aureus. The experiment in a line: Inhibition of methicillin-resistant Staphylococcus aureus L32 clinical isolate biofilm formation assessed as concentration required to eradicate growth after 24 hrs. It counts as functional, isolateL32. Summed up: as §3

For `CS[C@@H]1[C@H]2C(=O)N(C)[C@@H](C(C)C)C(=O)OC[C@@H](NC(=O)c3cnc4ccccc4n3)C(=O)N[C@@H](C)C(=O)N(C)[C@@H](C[S+]1[O-])C(=O)N(C)[C@@H](C(C)C)C(=O)OC[C@@H](NC(=O)c1cnc3ccccc3n1)C(=O)N[C@@H](C)C(=O)N2C` (stereo partly drawn), the MBEC in test [1], in [4] and in test [15] was more than 4 µM throughout. In addition, the log10CFU/ml in test [2] is reported as -2.24; in test [5], -1.35; in test [6] it was -3.24; in test [7] it was -3.39; in test [11], -1.09; in test [12] it was -1.04. The results for the log10CFU/ml in test [16] and in test [19] were -2.15 and 0.69, respectively. Moreover, the MBC in test [3] was 7.17 µM (≈ 8.01 µg/mL); in test [13], 7.17 µM (≈ 8.01 µg/mL); in [14], 3.58 µM (≈ 4 µg/mL); in test [18] it was more than 14 µM. Also, the MIC is 1.79 µM (≈ 2 µg/mL) in test [3], 1.79 µM (≈ 2 µg/mL) in [13], 0.9 µM (≈ 1.01 µg/mL) in test [14] and 0.22 µM (≈ 0.246 µg/mL) in [18]. Further, the outcome in [8] and in test [17] was Active. The MBIC in test [9] amounted to 3.6 µM. The compound further came in with an IC50 in [10] of 0.4 µM.

In the case of `CS[C@H]1SC[C@H](N(C)C(=O)[C@H](C)NC(=O)[C@@H](CO)NC(=O)c2cnc3ccccc3n2)C(=O)N(C)[C@@H](C(C)C)C(=O)OC[C@@H](NC(=O)c2cnc3ccccc3n2)C(=O)N[C@@H](C)C(=O)N(C)[C@@H]1C(=O)N(C)[C@H](C(=O)O)C(C)C` [DEPSIECHINOSERINE], the MBC in test [3], in [13], in test [14] and in test [18] was more than 14 µM throughout. The MIC in test [3] was more than 14 µM; in test [13], more than 14 µM; in test [14], more than 14 µM; in test [18], 14 µM (≈ 15.7 µg/mL). In addition, the IC50 in test [10] came out at 4.6 µM.

With `CS[C@H]1SC[C@H]2C(=O)N(C)[C@@H](C(C)C)C(=O)OC[C@@H](NC(=O)c3cnc4ccccc4n3)C(=O)N[C@@H](C)C(=O)N(C)[C@@H]1C(=O)N(C)[C@@H](C(C)C)C(=O)OC[C@@H](NC(=O)c1cnc3ccccc3n1)C(=O)N[C@@H](C)C(=O)N2C` [ECHINOMYCIN], the MBIC was 0.22 µM in test [1]; more than 4 µM in test [20]; more than 4 µM in test [21]; more than 4 µM in test [22]; 0.03 µM in test [9]; 0.22 µM in test [15]. Also, the MBIC in test [24] was more than 4 µM. The log10CFU/ml in [2] is recorded as -1.23; in test [5], 0.61; in test [6] it was -1.79; in [7], -1.54; in test [11] it was 0.423; in test [12] it was -1.42. In addition, the values for the log10CFU/ml in test [16] and in test [19] were -2.39 and 0.04, respectively. Further, the MBC in [3] turned out to be 0.45 µM (≈ 0.496 µg/mL); in test [13] it was 0.91 µM (≈ 1 µg/mL); in test [14], 0.45 µM (≈ 0.496 µg/mL); in test [18], 0.11 µM (≈ 0.121 µg/mL). Further, the MIC in test [3] turned out to be 0.03 µM (≈ 0.033 µg/mL); in test [13], 0.03 µM (≈ 0.033 µg/mL); in [14], 0.01 µM (≈ 0.011 µg/mL); in test [18], 0.01 µM (≈ 0.011 µg/mL). The result in test [8] and in test [17] was Active. Further, the IC50 in test [10] was less than 0.003 µM. The MBEC in test [23] is 0.22 µM.

For the compound `CS[C@@H](SC[C@@H](C(=O)N(C)[C@H](C(=O)O)C(C)C)N(C)C(=O)[C@H](C)NC(=O)[C@@H](CO)NC(=O)c1cnc2ccccc2n1)[C@@H](C(=O)N(C)[C@H](C(=O)O)C(C)C)N(C)C(=O)[C@H](C)NC(=O)[C@@H](CO)NC(=O)c1cnc2ccccc2n1` [ECHINOSERINE], the MBC in test [3], in test [13], in test [14] and in [18] was more than 14 µM in each case. The MIC in [3], in [13], in [14] and in test [18] was more than 14 µM each time. In test [10], this compound yielded an IC50 of 13.4 µM.
